Screens (PubChem BioAssay)
GalR3 antag: GalR3 antagonists in HEK293 cells, primary screen, cell-based, fluorescence readout | Galanin receptor type 3 (Homo sapiens), O60755 | HEK293 GalR3-CNG cAMP membrane potential fluorescence; galR3 body fused to GalR1 C-terminus | AID 651719, 2012 | hit rate 0.44% among 360,000 | inhibition, % at 3 µM;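 active = inhibition above the screen-wide average plus 3 SD, cut at about 13% in these data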;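 also: forskolin and galanin both at EC90 stimulate the cells; cAMP rise reported by CNG channel membrane potential dye signal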
ASAP1 GAP inh: inhibitors of human ASAP1 ArfGAP activity, primary screen, biochemical, fluorescence polarization | Arf-GAP with SH3 domain, ANK repeat and PH domain-containing protein 1 (Homo sapiens), … | ASAP1-stimulated ARF1 GTP hydrolysis, GDP FP detection | inhibition, % at 16.5 µM | hit rate 0.19% among 360,000 | AID 624377, 2012; in the data active = inhibition above about 25%
Target sequence (Q9ULH1 325-724 limits assumed): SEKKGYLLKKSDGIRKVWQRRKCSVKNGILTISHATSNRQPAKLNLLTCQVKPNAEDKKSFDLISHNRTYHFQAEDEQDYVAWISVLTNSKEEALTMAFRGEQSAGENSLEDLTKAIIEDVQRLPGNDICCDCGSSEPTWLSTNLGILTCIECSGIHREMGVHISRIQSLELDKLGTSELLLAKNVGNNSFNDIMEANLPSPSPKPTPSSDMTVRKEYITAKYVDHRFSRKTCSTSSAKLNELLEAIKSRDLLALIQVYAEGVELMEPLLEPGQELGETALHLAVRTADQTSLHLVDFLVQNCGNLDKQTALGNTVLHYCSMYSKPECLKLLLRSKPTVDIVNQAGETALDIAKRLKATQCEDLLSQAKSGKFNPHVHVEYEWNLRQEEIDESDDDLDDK
Rin1 Abl inh: inhibitors of Rin1-Abl protein binding, primary screen, biochemical, TR-FRET | Tyrosine-protein kinase ABL1 (Homo sapiens) + Ras and Rab interactor 1 (Homo sapiens), … | hit rate 0.4% among 360,000 | inhibition, % at 7.35 µM | AID 588664, 2011; in the data active = inhibition above about 5%, passing the limit was not always enough
ARFGAP1 inhibitor: inhibitors of rat ARFGAP1 GAP activity, primary screen, biochemical, fluorescence polarization, GDP tracer. ADP-ribosylation factor GTPase-activating protein 1 (Rattus norvegicus), Q62848. Arfgap1-stimulated ARF1 GTP hydrolysis, GDP FP detection. inhibition, % at 16.5 µM. hit rate 0.26% among 360,000. AID 651572, 2012;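 active = inhibition above a per-plate limit, mean inhibition of low control wells plus 3 SD, cut at about 25% in these data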
Target sequence (Q62848 1-136 limits assumed): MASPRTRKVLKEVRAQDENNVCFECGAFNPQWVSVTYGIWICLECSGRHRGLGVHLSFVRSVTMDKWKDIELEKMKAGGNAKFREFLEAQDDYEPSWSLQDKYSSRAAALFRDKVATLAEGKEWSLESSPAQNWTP
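Repeats: one replicate per compound; assay system: rat Arfgap1 catalytic domain, aa 1-136; times: enzyme reaction 120 min at 25 °C after 20 min preincubation; detection: FP of antibody-bound GDP Alexa 633 tracer, ex 620/em 688 nm; benchmarks: high control wells lacking Arfgap1, low control full reaction with DMSO; reagent: human ARF1(Δ1-17)-GTP substrate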
GalR3 conf: GalR3 antagonist hit confirmation, cell-based, fluorescence, triplicate | shares compounds with GalR3 antag | HEK293 GalR3 CNG cAMP biosensor, membrane potential fluorescence; galR3 fused to GalR1 carboxy tail; challenged with forskolin and galanin at EC90 | inhibition, % at 3 µM | hit rate 59% among 1,600 | AID 652245, 2013;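 active = inhibition above the primary screen's cutoff, the mean inhibition of all screened compounds plus 3 SD, cut at about 13% in these data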
CNG parental: nonspecific cAMP agonists in parental HEK-CNG cells, counter-screen for GalR3 antagonist project, cell-based, fluorescence, high throughput | shares compounds with GalR3 antag | HEK293-CNG parental cells, cAMP membrane potential fluorescence; normalised: DMSO wells 0%, forskolin wells 100% | activation, % at 3 µM | hit rate 10% among 1,600 | AID 652268, 2013; in the data active = activation above about 1.3%
Of the large screens only hits and unclear results are named; the others gave an inactive call (follow-up assays come after a bar, where shown). Rows were chosen to be rich in hits. Some 1.2% of all compounds tested hit in one or more screens of this group.

COCCNC(=O)C/C(C)=N/NC(=O)C(=O)NC1CCCCC1	GalR3 antag 13 | GalR3 conf inactive | CNG parental inactive
CC(C)c1[nH]nc2c1C(c1ccc3c(c1)OCO3)NC2=O (stereo not given)	none (no result: Rin1 Abl inh)
COc1ccc(C(=O)N2CCCC(N3CCN(c4ccccc4F)CC3)C2)c(OC)n1 (stereo not given)	none
Nc1ccn([C@@H]2O[C@H](C(=O)N3CCN(CCO)CC3)[C@@H](O)[C@H]2O)c(=O)n1	none (no result: Rin1 Abl inh)
C/C=C/C(=O)Nc1cccc(C2=NOC3(C2)C[C@@H](C(N)=O)N(C(=O)c2cc([N+](=O)[O-])cc([N+](=O)[O-])c2C)C3)c1 (stereo not given in full)	GalR3 antag 13 | GalR3 conf inactive | CNG parental inactive
CC(=Nc1ccc(Cl)cc1N)c1c(O)cc(C)oc1=O	none (no result: Rin1 Abl inh)
Cc1occc1-c1nnc(SCCNCCO)o1	GalR3 antag 15 | GalR3 conf inactive | CNG parental inactive
CCC(C)[C@H](NS(=O)(=O)c1ccc(C)cc1)C(=O)N1CCC(C(=O)N[C@H](C(=O)O)c2ccccc2)CC1 (stereo not given in full)	GalR3 antag 30 | GalR3 conf inactive | CNG parental inactive
COc1cccc(N2CCN(c3ncnc4c3[nH]c3ccc(F)cc34)CC2C)c1 (stereo not given)	GalR3 antag 37 | GalR3 conf 79 | CNG parental inactive
CCCCC[C@@H](/C=C/C1C(=O)C=C[C@H]1C/C=C\CCCC(=O)O)OC(C)=O (stereo not given in full)	GalR3 antag 100 | GalR3 conf 98 | CNG parental inactive
CCc1nc2ccccc2c(C(=O)OCC(=O)Nc2cccc(S(=O)(=O)NC3=NCCCCC3)c2)c1C	GalR3 antag 14 | GalR3 conf inactive | CNG parental inactive
COc1cccc(/C=N/NC(=O)C(=O)N/N=C/c2cccc(OC)c2O)c1O	none
C=CC[C@]12C[C@@]3(O[C@H](c4ccc(C(F)(F)F)cc4)N=C3C[C@H](c3ccc(OC)cc3)[C@H]1C)N(Cc1ccncc1)C2=O	none (no result: Rin1 Abl inh)
CCCCNC(=O)COC(=O)c1ccccc1F	GalR3 antag 19 | GalR3 conf inactive | CNG parental inactive
COC(=O)C1=C(C)N(Cc2cccc(C(F)(F)F)c2)C(=NCc2cc(OC)c(OC)c(OC)c2)NC1c1cccc(C(F)(F)F)c1 (stereo not given)	none (no result: Rin1 Abl inh)
O=C(CCC(=O)c1cccs1)OCC(=O)c1ccc(F)cc1	none
COc1ccc(-n2c(C)cc(C(=O)COC(=O)Cn3cnc4ccccc43)c2C)cc1	GalR3 antag 100 | GalR3 conf 89 | CNG parental inactive
Cc1cccc(S(=O)(=O)NNC(=O)c2cc(-c3ccc(F)cc3)nc3ccccc23)c1	none
OCCN1CN(c2ccccc2)C(=S)N(c2ccccc2)C1	none (no result: Rin1 Abl inh)
Cn1nc(CC(=O)NCc2ccc(C(F)(F)F)cc2)c2ccccc2c1=O	none
CC1=C/C(=C(/c2ccc(O)c(C)c2)c2ccccc2S(=O)(=O)O)C=CC1=O	none
COc1cc(C=NN=c2sc3ccccc3n2C)ccc1OCCO	none (no result: Rin1 Abl inh)
COC(=O)[C@]12C[C@H](CC(=O)NCc3cccc(C(F)(F)F)c3)C(=O)N(Cc3ccc4c(c3)OCO4)C1=C[C@H](C(C)(C)C)O[C@@H]2C	none (no result: Rin1 Abl inh)
FC(F)(F)c1ccccc1Cc1c(-c2ccco2)nc2c3ccccc3ccn12	GalR3 antag 19 (no result: Rin1 Abl inh) | GalR3 conf 35 | CNG parental inactive
O=C(Nc1cccc(Br)c1)c1ccc(CN2CCc3ccccc3C2)cc1	GalR3 antag 85 | GalR3 conf 107 | CNG parental inactive
CC(C)c1csc(CN2CCC(CO)(Cc3cccc(F)c3)CC2)n1	GalR3 antag 13 | GalR3 conf inactive | CNG parental inactive
COc1ccc(Cn2cc(CN3[C@@H](c4ccccc4)COc4cc(Br)ccc4S3(=O)=O)nn2)cc1	none (no result: Rin1 Abl inh)
Cc1[nH]n(-c2ccccc2)c(=O)c1C(C[N+](=O)[O-])c1ccc(F)cc1 (stereo not given)	none
CCOc1cccc(C=NNC(=O)C(=O)Nc2cccc(C(F)(F)F)c2)c1O	none (no result: Rin1 Abl inh)
Cc1cc(C)cc(Nc2c3c(nc4ncnn24)CCC3)c1	GalR3 antag 13 | GalR3 conf inactive | CNG parental 1.6
Cc1cc(C)cc(C(=O)NCC(=O)OCC(=O)c2c(N)n(C)c(=O)n(C)c2=O)c1	none
CCCCCCCCN1C(=O)[C@@H](CC(=O)NCCC(C)C)C[C@@]2(C(=O)OC)C1=C[C@H](C(C)(C)C)O[C@@H]2C	none (no result: Rin1 Abl inh)
COc1ccc(OC)c(-c2nnc3n2N=C(c2ccc(OC)c(OC)c2)CS3)c1	GalR3 antag 50 | GalR3 conf 34 | CNG parental 1.5
CCOc1ccccc1NC(=O)Nc1ccsc1C(=O)OC	none
O=C(N[C@H](C(=O)N1CCC[C@H]1C(=O)NC1CCCC1)C1CCCCC1)c1ccco1	none (no result: Rin1 Abl inh)
Cc1cccc(Nc2nc(NCc3ccco3)c3ccccc3n2)c1	GalR3 antag 45 | GalR3 conf 54 | CNG parental 8.7
COc1ccc(C(=O)c2ccccc2C(=O)c2ccccc2)cc1	none
Nc1[nH]c(C(=O)c2ccccc2)c(-c2ccc3ccccc3c2)c1C(=O)NCc1ccc(F)cc1	none (no result: Rin1 Abl inh)
COC(=O)[C@]12C[C@H](CC(=O)NCc3ccccc3)C(=O)N(Cc3ccccc3)C1=C[C@H](C1CCCC1)O[C@@H]2C	none (no result: Rin1 Abl inh)
COc1cc(C2c3c(-c4cc(Cl)c(C)cc4O)n[nH]c3C(=O)N2Cc2cccnc2)ccc1O (stereo not given)	GalR3 antag 33 | GalR3 conf 24 | CNG parental inactive
Cc1ccc(OCC(=O)NS(=O)(=O)c2ccccc2)cc1	none
Cc1onc(-c2ccccc2)c1-c1nc2ccccc2c(=O)o1	GalR3 antag 16 | GalR3 conf 13 | CNG parental 2.0
CCCCN(C)CCn1c(=S)[nH]c2ncccc2c1=O	GalR3 antag 40 | GalR3 conf inactive | CNG parental inactive
COc1ccccc1CCn1cnc(-c2cccc(Br)c2)c1CC(C)C	none (no result: Rin1 Abl inh)
COc1cc(CO)ccc1OCc1ccc(Cl)nc1	none
C[C@@H]1CN(C(=O)OC(C)(C)C)CCN1c1ccc(N2CCN(Cc3ccccc3)[C@@H](C)C2)c(C#N)c1	none (no result: Rin1 Abl inh)
Cc1ccc(S(C)(=O)=NC(=O)NC(=O)c2c(F)cccc2Cl)cc1 (stereo not given)	GalR3 antag 14 | GalR3 conf inactive | CNG parental inactive
Clc1cccc(CNCCNCc2cccc(Cl)c2)c1	GalR3 antag 22 | GalR3 conf inactive | CNG parental 2.5
CCn1nc(C)c(CNC(=O)c2ccc(OC3CCN(Cc4ccccn4)CC3)cc2)c1C	GalR3 antag 97 | GalR3 conf 103 | CNG parental inactive
Cc1cccc(-n2c(Cn3nc(C)c([N+](=O)[O-])c3C)n[nH]c2=S)c1	GalR3 antag 17 | GalR3 conf inactive | CNG parental inactive
